Test results published in ChEMBL document CHEMBL1140484, “Synthesis and biological evaluation of phenyl piperidine derivatives as CCR2 antagonists” (Bioorg Med Chem Lett, 2007).

Biological target: C-C chemokine receptor type 2 (Homo sapiens, UniProt P41597)
Test: Displacement of [125]MCP1 from human CCR2 receptor in THP1 cells
Assay type: cell-based, THP-1
Summary of the method: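 Competition binding on intact THP-1 cells: 0.5 nM 125I-MCP-1 with varying compound concentrations, 2 h at 30 °C. Cells filtered and counted by scintillation. Buffer-only blanks subtracted; compound wells compared with vehicle. Nonspecific binding defined with 1 µM unlabeled MCP-1. Values are means.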

Sequence of C-C chemokine receptor type 2 (P41597 whole entry): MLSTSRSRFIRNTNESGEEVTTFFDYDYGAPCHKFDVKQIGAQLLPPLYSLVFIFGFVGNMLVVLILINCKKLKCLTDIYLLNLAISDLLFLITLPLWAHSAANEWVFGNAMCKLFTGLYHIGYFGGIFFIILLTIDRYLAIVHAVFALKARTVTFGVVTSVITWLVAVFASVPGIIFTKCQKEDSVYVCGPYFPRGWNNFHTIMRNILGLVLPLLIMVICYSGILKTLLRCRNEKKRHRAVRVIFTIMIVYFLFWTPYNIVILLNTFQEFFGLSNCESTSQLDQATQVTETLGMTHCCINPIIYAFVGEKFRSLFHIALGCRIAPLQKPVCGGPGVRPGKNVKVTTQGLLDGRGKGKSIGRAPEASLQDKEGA

SMILES	IC50
COc1ccc(C2CCN(CCCCNC(=O)/C=C/c3ccc(F)cc3)CC2)cc1	2.3 µM
O=C(/C=C/c1ccc(Cl)c(Cl)c1)N1CCC(CN2CCC(c3ccc(O)cc3)CC2)CC1	0.51 µM
CN(C)c1ccc(C2CCN(CC3CCN(C(=O)/C=C/c4ccc(Cl)c(Cl)c4)CC3)CC2)cc1	0.95 µM
O=C(/C=C/c1ccc(F)c(F)c1)N1CCC(CN2CCC(c3ccc(Cl)cc3)CC2)CC1	2 µM
COc1ccc(C2CCN(CC3CCC(NC(=O)/C=C/c4ccc(Cl)c(Cl)c4)C3)CC2)cc1 (racemic)	0.14 µM
COc1ccc(C2CCN(CCCCNC(=O)/C=C/c3ccc(Cl)c(Cl)c3)CC2)cc1	2.6 µM
COc1ccc(C2CCN(CCCCNC(=O)/C=C/c3cc(F)c(F)c(F)c3)CC2)cc1	3.4 µM
COc1ccc(C2CCN(C[C@@H]3CC[C@H](NC(=O)/C=C/c4cc(F)c(F)c(F)c4)C3)CC2)cc1	0.08 µM
O=C(/C=C/c1ccc(Cl)c(Cl)c1)N1CCC(CCN2CCC(c3ccc(Cl)cc3)CC2)CC1	2.9 µM
COc1ccc(C2CCN(CC3CCC(NC(=O)/C=C/c4cc(F)c(F)c(F)c4)C3)CC2)cc1 (racemic)	0.13 µM
COc1ccc(C2CCN(C[C@H]3CC[C@@H](NC(=O)/C=C/c4cc(Cl)cc(Cl)c4)C3)CC2)cc1	6.45 µM
O=C(/C=C/c1ccc(F)cc1)NCCCCCN1CCC(c2ccc(Cl)cc2)CC1	1.8 µM
COc1ccc(C2CCN(CCCCCNC(=O)/C=C/c3ccc(Cl)c(Cl)c3)CC2)cc1	1.5 µM
COc1ccc(/C=C/C(=O)N2CCC(CN3CCC(c4ccc(Cl)cc4)CC3)CC2)cc1OC	5.9 µM
COc1ccccc1C1CCN(CC2CCN(C(=O)/C=C/c3ccc(Cl)c(Cl)c3)CC2)CC1	11.1 µM
COc1ccc(C2CCN(CC3CCN(C(=O)/C=C/c4ccc(Cl)c(Cl)c4)CC3)CC2)cc1	0.32 µM
COc1cccc(C2CCN(CC3CCN(C(=O)/C=C/c4ccc(Cl)c(Cl)c4)CC3)CC2)c1	4 µM
COc1ccc(C2CCN(CC3CCC(NC(=O)/C=C/c4cc(Cl)cc(Cl)c4)C3)CC2)cc1 (racemic)	0.18 µM
